Source: ChEMBL document CHEMBL4184236, “Design, synthesis and biological evaluation of matrine derivatives as potential anticancer agents” (Bioorg Med Chem Lett, 2018)

Assays:
Type in all cases: functional, cell-based
CNE-2 = test: Anticancer activity against human CNE2 cells assessed as reduction in cell viability incubated for 48 hrs MTT assay; settings: CNE-2, 48 h
Method in brief: (§1)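 MTT assay on human hepatocarcinoma SMMC-7721, lung carcinoma A549 and nasopharyngeal carcinoma CNE2 cells, with matrine as comparator and cisplatin as positive control. IC50 is the concentration that lowers optical density of treated cells by 50% versus untreated cells, given as the mean ± SD of three experiments.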

A549 = test: Anticancer activity against human A549 cells assessed as reduction in cell viability incubated for 48 hrs MTT assay; settings: A549, 48 h; method in brief: as §1
SMMC-7721 = test: Anticancer activity against human SMMC7721 cells assessed as reduction in cell viability incubated for 48 hrs MTT assay; settings: SMMC-7721, 48 h; method in brief: as §1

`O=C1/C(=C/c2cn(Cc3ccccc3Cl)c3ccccc23)CC[C@@H]2[C@H]3CCCN4CCC[C@@H](CN12)[C@@H]34` showed an IC50 (CNE-2) of 17.4 µM, an IC50 (A549) of 18.3 µM and an IC50 (SMMC-7721) of 17.6 µM.

`O=C1/C(=C/c2cccn2Cc2ccccc2Cl)CC[C@@H]2[C@H]3CCCN4CCC[C@@H](CN12)[C@@H]34` was tested, and the IC50 (CNE-2) was 26.3 µM, the IC50 (A549) was 26.2 µM and the IC50 (SMMC-7721) was 26 µM.

`Cc1ccccc1Cn1cccc1/C=C1\CC[C@@H]2[C@H]3CCCN4CCC[C@@H](CN2C1=O)[C@@H]34` showed an IC50 (CNE-2) of 28.4 µM, an IC50 (A549) of 29.3 µM and an IC50 (SMMC-7721) of 22.4 µM.

`CC(C)(C)c1ccc(Cn2cccc2/C=C2\CC[C@@H]3[C@H]4CCCN5CCC[C@@H](CN3C2=O)[C@@H]45)cc1` was tested, and the IC50 (CNE-2) was 13.8 µM, the IC50 (A549) was 15.8 µM and the IC50 (SMMC-7721) was 16 µM.

Work on `Cc1ccc(Cn2cccc2/C=C2\CC[C@@H]3[C@H]4CCCN5CCC[C@@H](CN3C2=O)[C@@H]45)cc1` yielded an IC50 (CNE-2) of 21.9 µM, an IC50 (A549) of 24.4 µM and an IC50 (SMMC-7721) of 27.9 µM.

`COc1ccc2c(c1)c(/C=C1\CC[C@@H]3[C@H]4CCCN5CCC[C@@H](CN3C1=O)[C@@H]45)cn2Cc1ccc(Cl)cc1` was tested, and the IC50 (CNE-2) was 4.65 µM, the IC50 (A549) was 7.12 µM and the IC50 (SMMC-7721) was 5.65 µM.

For `COc1ccc(Cn2cc(/C=C3\CC[C@@H]4[C@H]5CCCN6CCC[C@@H](CN4C3=O)[C@@H]56)c3ccccc32)cc1`, the IC50 (CNE-2) was 8.43 µM, the IC50 (A549) was 11.2 µM and the IC50 (SMMC-7721) was 8.01 µM.

In the case of `COc1ccc(Cn2cccc2/C=C2\CC[C@@H]3[C@H]4CCCN5CCC[C@@H](CN3C2=O)[C@@H]45)cc1`, the IC50 (CNE-2) is reported as 28.8 µM, the IC50 (A549) is reported as 39.1 µM and the IC50 (SMMC-7721) is reported as 41.6 µM.

`O=C1/C(=C/c2cccn2Cc2ccc(Br)cc2)CC[C@@H]2[C@H]3CCCN4CCC[C@@H](CN12)[C@@H]34` showed an IC50 (CNE-2) of 17.8 µM, an IC50 (A549) of 22.9 µM and an IC50 (SMMC-7721) of 17.6 µM.

In the case of `O=C1/C(=C/c2cn(Cc3ccc(OC(F)(F)F)cc3)c3ccccc23)CC[C@@H]2[C@H]3CCCN4CCC[C@@H](CN12)[C@@H]34`, the IC50 (CNE-2) is reported as 6.64 µM, the IC50 (A549) is reported as 7.03 µM and the IC50 (SMMC-7721) is reported as 6.82 µM.

For `O=C1/C(=C/c2cn(Cc3ccc4ccccc4c3)c3ccc(Br)cc23)CC[C@@H]2[C@H]3CCCN4CCC[C@@H](CN12)[C@@H]34`, the IC50 (CNE-2) was 12.5 µM, the IC50 (A549) was 9.74 µM and the IC50 (SMMC-7721) was 8.65 µM.

`COc1ccc2c(/C=C3\CC[C@@H]4[C@H]5CCCN6CCC[C@@H](CN4C3=O)[C@@H]56)cn(Cc3ccc4ccccc4c3)c2c1` showed an IC50 (CNE-2) of 5.42 µM, an IC50 (A549) of 13.2 µM and an IC50 (SMMC-7721) of 9.06 µM.

Molecule `Cn1cccc1/C=C1\CC[C@@H]2[C@H]3CCCN4CCC[C@@H](CN2C1=O)[C@@H]34` has an IC50 (CNE-2) greater than 100 µM, an IC50 (A549) greater than 100 µM and an IC50 (SMMC-7721) greater than 100 µM.

With `O=C1/C(=C/c2cn(Cc3cccc(Cl)c3)c3cc(Cl)ccc23)CC[C@@H]2[C@H]3CCCN4CCC[C@@H](CN12)[C@@H]34` the IC50 (CNE-2) was 23.7 µM, the IC50 (A549) was 26.3 µM and the IC50 (SMMC-7721) was 23.7 µM.

`COc1ccc(Cn2cc(/C=C3\CC[C@@H]4[C@H]5CCCN6CCC[C@@H](CN4C3=O)[C@@H]56)c3ccccc32)cc1OC` was tested, and the IC50 (CNE-2) was 11.6 µM, the IC50 (A549) was 12.5 µM and the IC50 (SMMC-7721) was 11.8 µM.

Work on `COc1ccc2c(c1)c(/C=C1\CC[C@@H]3[C@H]4CCCN5CCC[C@@H](CN3C1=O)[C@@H]45)cn2Cc1ccc2ccccc2c1` yielded an IC50 (CNE-2) of 6.72 µM, an IC50 (A549) of 7.45 µM and an IC50 (SMMC-7721) of 6.89 µM.

`Cc1ccc(Cn2cc(/C=C3\CC[C@@H]4[C@H]5CCCN6CCC[C@@H](CN4C3=O)[C@@H]56)c3ccccc32)cc1` showed an IC50 (CNE-2) of 8.91 µM, an IC50 (A549) of 9.84 µM and an IC50 (SMMC-7721) of 9.12 µM.

Molecule `Cc1cccc(Cn2cc(/C=C3\CC[C@@H]4[C@H]5CCCN6CCC[C@@H](CN4C3=O)[C@@H]56)c3ccccc32)c1` has an IC50 (CNE-2) of 7.91 µM, an IC50 (A549) of 9.24 µM and an IC50 (SMMC-7721) of 8.52 µM.

For `O=C1/C(=C/c2cn(Cc3ccc4ccccc4c3)c3ccccc23)CC[C@@H]2[C@H]3CCCN4CCC[C@@H](CN12)[C@@H]34`, the IC50 (CNE-2) was 4.56 µM, the IC50 (A549) was 8.53 µM and the IC50 (SMMC-7721) was 5.65 µM.

`O=C1/C(=C/c2cccn2Cc2ccc(OCc3ccccc3)cc2)CC[C@@H]2[C@H]3CCCN4CCC[C@@H](CN12)[C@@H]34` showed an IC50 (CNE-2) of 10.8 µM, an IC50 (A549) of 13.1 µM and an IC50 (SMMC-7721) of 12.9 µM.

In the case of `COc1ccc2c(c1)c(/C=C1\CC[C@@H]3[C@H]4CCCN5CCC[C@@H](CN3C1=O)[C@@H]45)cn2Cc1ccccc1Cl`, the IC50 (CNE-2) is reported as 6.06 µM, the IC50 (A549) is reported as 6.33 µM and the IC50 (SMMC-7721) is reported as 6.21 µM.

With `O=C1/C(=C/c2cn(Cc3ccc(Br)cc3)c3ccccc23)CC[C@@H]2[C@H]3CCCN4CCC[C@@H](CN12)[C@@H]34` the IC50 (CNE-2) was 14.7 µM, the IC50 (A549) was 18.1 µM and the IC50 (SMMC-7721) was 16.8 µM.

`COc1ccc2c(/C=C3\CC[C@@H]4[C@H]5CCCN6CCC[C@@H](CN4C3=O)[C@@H]56)cn(Cc3ccc(Cl)cc3)c2c1` was tested, and the IC50 (CNE-2) was 6.84 µM, the IC50 (A549) was 10.1 µM and the IC50 (SMMC-7721) was 8.73 µM.
